From ChEMBL document CHEMBL5260841, “Discovery of N-(4-(6-Acetamidopyrimidin-4-yloxy)phenyl)-2-(2-(trifluoromethyl)phenyl)acetamide (CHMFL-FLT3-335) as a Potent FMS-like Tyrosine Kinase 3 Internal Tandem Duplication (FLT3-ITD) Mutant Selective Inhibitor for Acute Myeloid Leukemia” (J Med Chem, 2019)

How the values were obtained:
[1] = Apparent volume of distribution in Sprague-Dawley rat at 1 mg/kg, iv; assay type: ADME, organism-based; settings: in vivo, read-out: Vz
In short: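 Sprague-Dawley rats dosed IV at 1 mg/kg or by oral gavage at 10 mg/kg. Parameters from plasma exposure: AUC(0-t), AUC(0-∞), MRT, T1/2, Tmax, Vz, CLz, Cmax. Values are mean ± SD from three animals.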

[2] = Half life in Sprague-Dawley rat at 1 mg/kg, iv; assay type: ADME, organism-based; settings: in vivo
In short: (§1)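 Sprague-Dawley rats were dosed either intravenously at 1 mg/kg or by oral gavage at 10 mg/kg. Plasma PK parameters were AUC(0-t), AUC(0-∞), MRT(0-t), T1/2, Tmax, Vz, CLz, Cmax and F%. Values are the mean ± SD of three independent animals.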

[3] = target: Mitogen-activated protein kinase kinase kinase kinase 1 (Homo sapiens, UniProt Q92918); assay: Inhibition of HPK1 (unknown origin) preincubated for 60 mins followed by ATP addition and measured after 1 hr by ADP-Glo assay
Chain of Mitogen-activated protein kinase kinase kinase kinase 1 (Q92918 whole entry): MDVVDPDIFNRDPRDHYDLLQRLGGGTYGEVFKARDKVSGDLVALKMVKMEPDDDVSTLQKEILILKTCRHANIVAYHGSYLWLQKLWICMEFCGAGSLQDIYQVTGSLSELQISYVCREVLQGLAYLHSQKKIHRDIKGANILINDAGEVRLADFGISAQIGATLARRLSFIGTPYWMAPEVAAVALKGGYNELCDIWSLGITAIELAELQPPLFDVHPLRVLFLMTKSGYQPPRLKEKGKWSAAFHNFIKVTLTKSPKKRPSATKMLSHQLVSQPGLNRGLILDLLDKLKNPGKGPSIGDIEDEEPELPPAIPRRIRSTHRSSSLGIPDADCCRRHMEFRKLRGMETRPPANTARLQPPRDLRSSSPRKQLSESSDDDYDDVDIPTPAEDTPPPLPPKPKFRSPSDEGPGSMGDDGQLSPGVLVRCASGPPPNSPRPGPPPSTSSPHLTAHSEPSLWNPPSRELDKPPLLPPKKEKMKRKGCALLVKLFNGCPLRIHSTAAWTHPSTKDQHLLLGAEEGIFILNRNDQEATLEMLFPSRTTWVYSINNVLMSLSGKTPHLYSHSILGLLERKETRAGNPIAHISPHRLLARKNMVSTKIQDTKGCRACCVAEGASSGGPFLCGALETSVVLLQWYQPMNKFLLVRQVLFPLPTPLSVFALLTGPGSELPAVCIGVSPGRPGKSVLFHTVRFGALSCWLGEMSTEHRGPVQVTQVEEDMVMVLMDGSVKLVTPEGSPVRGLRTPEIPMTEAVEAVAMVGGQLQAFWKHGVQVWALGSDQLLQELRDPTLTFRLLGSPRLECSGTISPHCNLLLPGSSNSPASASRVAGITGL

MOLM-14 = assay: Downregulation of c-Myc protein expression in human MOLM-14 cells harboring FLT3-ITD mutant incubated for 4 hrs by Western blot analysis; assay type: functional, cell-based; settings: dose 0.01-3 µM
In short: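 MOLM13 and MOLM14 cells exposed to the indicated concentrations for 4 h. Whole-cell lysates analysed by Western blot for c-Myc, alongside FLT3 Tyr589/591, STAT5, AKT and ERK phosphorylation.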

MV4-11 [4] = assay: Antitumor activity against human MV4-11 cells xenografted in nu/nu mouse assessed as inhibition of tumor growth at 25 mg/kg/day, po administered via gavage for 28 days relative to control; assay type: functional; settings: MV4-11, 672 h, time 28 day, read-out: TGI
In short: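 MV4-11 cells implanted in mice. Once tumours reached a mean of about 200 mm3, mice were dosed orally once daily for 28 days with vehicle or 25, 50 or 100 mg/kg/day. Tumour size and body weight tracked relative to starting values; final tumour weight also recorded.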

BaF3 [5] = assay: Antiproliferative activity against mouse BaF3 cells transfected with FLT3 ITD D835N mutant assessed as cell growth inhibition incubated for 72 hrs by CCK-8 assay; assay type: functional
In short: (§2)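 Kinase-transformed isogenic BaF3 lines grown in RPMI 1640 with 10% FBS, 2% L-glutamine and pen/strep at 37 °C, 5% CO2. Seeded at 1500-3000 cells/well and treated with a compound concentration series for 72 h. Viability read by CCK8 absorbance at 450 nm.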

[6] = MRT (0 to t) in Sprague-Dawley rat at 10 mg/kg, po; assay type: ADME, organism-based; settings: in vivo; in short: as §1
[7] = target: Mast/stem cell growth factor receptor Kit (Homo sapiens, UniProt P10721); assay: Inhibition of KIT (unknown origin) preincubated for 60 mins followed by ATP addition and measured after 1 hr by ADP-Glo assay
Chain of Mast/stem cell growth factor receptor Kit (P10721 whole entry): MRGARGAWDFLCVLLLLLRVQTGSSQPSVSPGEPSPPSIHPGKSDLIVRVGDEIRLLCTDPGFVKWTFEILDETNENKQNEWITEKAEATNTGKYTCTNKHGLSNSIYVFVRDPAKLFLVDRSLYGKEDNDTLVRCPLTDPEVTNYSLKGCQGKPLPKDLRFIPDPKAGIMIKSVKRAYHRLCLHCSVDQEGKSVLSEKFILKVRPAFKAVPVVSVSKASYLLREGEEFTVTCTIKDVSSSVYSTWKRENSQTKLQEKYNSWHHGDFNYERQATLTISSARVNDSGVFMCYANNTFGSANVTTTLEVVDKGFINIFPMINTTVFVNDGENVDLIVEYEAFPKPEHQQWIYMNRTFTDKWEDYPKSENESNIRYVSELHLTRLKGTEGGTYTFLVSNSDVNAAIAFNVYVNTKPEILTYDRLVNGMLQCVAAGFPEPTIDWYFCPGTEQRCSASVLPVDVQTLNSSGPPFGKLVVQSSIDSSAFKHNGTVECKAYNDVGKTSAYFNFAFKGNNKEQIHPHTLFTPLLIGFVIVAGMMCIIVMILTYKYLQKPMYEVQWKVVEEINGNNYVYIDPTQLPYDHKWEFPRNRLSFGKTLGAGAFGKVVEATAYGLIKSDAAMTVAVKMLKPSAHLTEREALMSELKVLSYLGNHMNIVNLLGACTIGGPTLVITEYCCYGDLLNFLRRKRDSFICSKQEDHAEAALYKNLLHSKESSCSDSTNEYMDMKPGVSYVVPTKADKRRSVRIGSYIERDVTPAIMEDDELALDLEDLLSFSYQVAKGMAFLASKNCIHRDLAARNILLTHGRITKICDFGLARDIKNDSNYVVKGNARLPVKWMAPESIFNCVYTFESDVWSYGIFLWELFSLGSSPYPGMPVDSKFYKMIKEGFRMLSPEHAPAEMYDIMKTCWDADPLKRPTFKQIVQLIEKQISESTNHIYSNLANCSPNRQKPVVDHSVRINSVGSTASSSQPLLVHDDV
In short: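 ADP-Glo luminescence assay. Kinase was preincubated with compound for 60 min at room temperature, then ATP/substrate was added and the reaction ran 1 h at 37 °C. ADP-Glo reagent was added for 40 min, then detection reagent for 30 min, and luminescence was read. Enzyme and ATP per target: KIT 20 ng/µL, 50 µM ATP; PDGFRα 2.5 ng/µL, 25 µM ATP; PDGFRβ 1.25 ng/µL, 25 µM ATP. IC50 was taken from the dose-response fit.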

BaF3 [8] = assay: Antiproliferative activity against mouse BaF3 cells transfected with FLT3 ITD mutant harboring FLAG-tagged DYKDDDDK sequence assessed as cell growth inhibition incubated for 72 hrs by CCK-8 assay; assay type: functional; in short: as §2
MV4-11 [9] = assay: Antitumor activity against human MV4-11 cells xenografted in nu/nu mouse assessed as suppression of cell proliferation administered orally via gavage for 28 days by ki67 staining based immunohistochemical analysis; assay type: functional; settings: dose 25-100 mg/kg/day, route po, time 28.0 day
In short: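 Tumours taken from MV4-11 xenograft mice after 28 days of daily oral dosing. Tissue stained with HE, Ki-67 (proliferation) and TUNEL (apoptosis), and treated groups compared with the vehicle group.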

U-937 = assay: Antiproliferative activity against human U-937 cells transfected with wild type FLT3 assessed as cell growth inhibition incubated for 72 hrs by CCK-8 assay; assay type: functional
In short: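 Cells kept at 37 °C, 5% CO2. MV4-11 grown in IMDM with 10% FBS. MOLM13, MOLM14, U937 and HL-60 grown in RPMI 1640 with 10% FBS. OCI-AML-2 grown in α-MEM with 20% FBS. Seeded at 1500-3000 cells/well and exposed to a concentration series for 72 h. Viability read by CCK8 absorbance at 450 nm.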

[10] = target: T1, Signal transducer and activator of transcription 5A (Homo sapiens) (UniProt P42229); assay: Inhibition of STAT5 phosphorylation at Tyr694 residue in human MOLM-14 cells harboring FLT3-ITD mutant incubated for 4 hrs by Western blot analysis; assay type: cell-based; settings: dose 0.01-3 µM
T1 sequence (whole entry): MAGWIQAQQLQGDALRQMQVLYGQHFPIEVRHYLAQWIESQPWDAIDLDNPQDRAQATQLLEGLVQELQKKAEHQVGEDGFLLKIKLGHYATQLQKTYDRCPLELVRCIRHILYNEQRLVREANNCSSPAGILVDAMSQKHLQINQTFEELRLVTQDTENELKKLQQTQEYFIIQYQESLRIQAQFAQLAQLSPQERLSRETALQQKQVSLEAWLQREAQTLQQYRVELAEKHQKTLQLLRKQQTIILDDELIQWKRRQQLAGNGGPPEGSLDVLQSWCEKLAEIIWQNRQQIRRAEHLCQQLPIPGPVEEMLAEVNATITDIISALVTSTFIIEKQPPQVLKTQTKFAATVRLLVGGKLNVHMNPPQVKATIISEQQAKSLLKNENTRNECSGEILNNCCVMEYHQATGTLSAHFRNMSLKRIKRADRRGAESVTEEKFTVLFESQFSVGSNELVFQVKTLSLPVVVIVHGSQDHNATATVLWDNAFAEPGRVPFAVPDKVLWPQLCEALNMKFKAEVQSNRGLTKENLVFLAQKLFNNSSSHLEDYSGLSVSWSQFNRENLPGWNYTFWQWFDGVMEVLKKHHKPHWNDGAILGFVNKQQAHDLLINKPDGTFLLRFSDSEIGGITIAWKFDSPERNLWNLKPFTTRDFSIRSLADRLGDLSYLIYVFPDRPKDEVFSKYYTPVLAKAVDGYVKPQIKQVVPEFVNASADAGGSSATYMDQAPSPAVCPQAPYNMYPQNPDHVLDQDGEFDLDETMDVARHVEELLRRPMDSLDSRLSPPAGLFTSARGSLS
In short: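 Cells were exposed to the compound at a series of concentrations for 4 h, and whole-cell lysates were analysed by Western blot. MV4-11 cells were grown in IMDM with 10% FBS. MOLM13 and MOLM14 cells were grown in RPMI 1640 with 10% FBS. All cultures were kept at 37 °C with 5% CO2.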

BaF3 [11] = assay: Antiproliferative activity against mouse BaF3 cells transfected with FLT3 ITD mutant harboring HVDFREYEYD sequence from MV4-11 cells assessed as cell growth inhibition incubated for 72 hrs by CCK-8 assay; assay type: functional; in short: as §2
BaF3 [12] = assay: Antiproliferative activity against mouse BaF3 cells transfected with FLT3 ITD F691L mutant assessed as cell growth inhibition incubated for 72 hrs by CCK-8 assay; assay type: functional; in short: as §2

## CC(=O)Nc1cc(Oc2ccc(NC(=O)Cc3ccccc3C(F)(F)F)cc2)ncn1
[1]
  Vd: 1.2 L/kg
[2]
  half-life: 1.3 h
[3]
  IC50: > 10000 nM
MOLM-14
  Activity: Dose-Dependent Effect
MV4-11 [4]
  inhibition in vivo at 25 mg/kg/day: 48%
BaF3 [5]
  GI50: > 10000 nM
[6]
  MRT last: 4.5 h
[7]
  IC50: 681 nM
BaF3 [8]
  GI50: 85 nM
MV4-11 [9]
  Activity: Dose-Dependent Effect
U-937
  GI50: > 10000 nM
[10]
  inhibition: Dose-Dependent Effect
BaF3 [11]
  GI50: 32 nM
BaF3 [12]
  GI50: > 10000 nM
